MIC data for five molecules are collected here from ChEMBL document CHEMBL1136741, “Role of the glycopeptide framework in the antibacterial activity of hydrophobic derivatives of glycopeptide antibiotics” (2003).

By MIC is commonly meant the lowest concentration found to suppress growth. The low end stands for a more susceptible organism, the high end for a less susceptible organism.

Values after ≈ are worked out from the molar mass of the structure shown. Where only a bound is given, the exact number is not on record here.

The test system of assay [1] is Enterococcus faecalis. Description: Antibacterial activity against glycopeptide susceptible Enterococcus faecalis 559 strain. In kind it is functional. An outline of the steps:
(§1)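 MIC by broth microdilution in Mueller Hinton broth following NCCLS procedures. Compounds dissolved in 10% DMSO in water, then diluted in broth; test range 128 to 0.13 µg/mL, final DMSO 1.28% to 0.0013% accordingly. Repeat determinations usually identical and always within 2-fold. Strain 533 is a clinical isolate; strain 602 is a clinical S. haemoliticus isolate.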

The test system of assay [2] is Staphylococcus aureus. Put plainly: Antibacterial activity against glycopeptide intermediate resistant Staphylococcus aureus 3798 strain. In kind it is functional. An outline of the steps: (§2)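 MIC by broth microdilution in Mueller Hinton broth following NCCLS procedures. Compounds were dissolved in 10% DMSO in water, then diluted in broth. Final DMSO was 1.28% at 128 µg/mL antibiotic down to 0.0013% at 0.13 µg/mL. Repeat determinations were usually identical and always within 2-fold.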

The test system of assay [3] is Enterococcus faecalis. Description: Antibacterial activity against glycopeptide resistant Enterococcus faecalis 560 strain. In kind it is functional. An outline of the steps:
as §2

Assay [4] concerns Staphylococcus aureus. Description: Antibacterial activity against glycopeptide intermediate resistant Staphylococcus aureus 3797 strain. In kind it is functional. An outline of the steps: as §2
The test system of assay [5] is Staphylococcus epidermidis. Put plainly: Antibacterial activity against Staphylococcus epidermis 533 strain. In kind it is functional.
Assay [6] concerns Enterococcus faecium. Put plainly: Antibacterial activity against glycopeptide susceptible Enterococcus faecium 568 strain. In kind it is functional. An outline of the steps:
as §1

Assay [7] has as its system Staphylococcus haemolyticus. Description: Antibacterial activity against Staphylococcus haemolyticus 602 strain.
Assay [8] relates to Enterococcus faecium. Description: Antibacterial activity against glycopeptide resistant Enterococcus faecium 569 strain. In kind it is functional. A digest of the protocol: as §2

For the molecule `N[C@H]1C(=O)N[C@@H]2Cc3ccc(c(Cl)c3)Oc3cc4cc(c3O)Oc3ccc(cc3Cl)[C@@H](O)[C@@H]3NC(=O)[C@H](NC(=O)[C@@H]4NC(=O)[C@@H](NC2=O)c2cc(O)cc(c2)Oc2cc1ccc2O)c1ccc(O)c(c1)-c1c(O)cc(O)cc1[C@@H](C(=O)NCc1ccc(-c2ccc(Cl)cc2)cc1)NC3=O`, the MIC against Enterococcus faecalis [1] came to 0.25 µg/mL (≈ 0.179 µM); with Staphylococcus aureus [2] it was 1 µg/mL (≈ 0.715 µM); in the assay with Enterococcus faecalis [3], 8 µg/mL (≈ 5.72 µM); against Staphylococcus aureus [4] it was 1 µg/mL (≈ 0.715 µM); in assay [5], 0.13 µg/mL (≈ 0.0929 µM); with Enterococcus faecium [6], 0.25 µg/mL (≈ 0.179 µM). Moreover, the MIC amounted to 0.13 µg/mL (≈ 0.0929 µM) in assay [7] and 4 µg/mL (≈ 2.86 µM) in the assay with Enterococcus faecium [8].
On to `NC(=O)C[C@@H]1NC(=O)[C@H](N)[C@H](O)c2ccc(c(Cl)c2)Oc2cc3cc(c2O)Oc2ccc(cc2)[C@@H](O)[C@@H]2NC(=O)[C@H](NC(=O)[C@@H]3NC1=O)c1ccc(O)c(c1)-c1c(O)cc(O)cc1[C@@H](C(=O)NCc1ccc(-c3ccc(Cl)cc3)cc1)NC2=O`, for which the MIC was found to be 64 µg/mL (≈ 54.1 µM) in the assay on Enterococcus faecalis [1]; 64 µg/mL (≈ 54.1 µM) in the assay with Staphylococcus aureus [2]; 64 µg/mL (≈ 54.1 µM) with Enterococcus faecalis [3]; 64 µg/mL (≈ 54.1 µM) in the assay with Staphylococcus aureus [4]; 32 µg/mL (≈ 27.1 µM) in assay [5]; 32 µg/mL (≈ 27.1 µM) in the assay with Enterococcus faecium [6]. Also, the MIC (in assay [7]; against Enterococcus faecium [8]) was 64 µg/mL (≈ 54.1 µM) throughout.
As to `CN[C@H](CC(C)C)C(=O)N[C@H]1C(=O)N[C@@H](CC(N)=O)C(=O)N[C@H]2C(=O)N[C@H]3C(=O)N[C@H](C(=O)N[C@H](C(=O)O)c4cc(O)cc(O)c4-c4cc3ccc4O)[C@H](O)c3ccc(cc3)Oc3cc2cc(c3O)Oc2ccc(cc2Cl)[C@H]1O` [EREMOMYCIN AGLYCON], the MIC against Enterococcus faecalis [1] was 16 µg/mL (≈ 14.4 µM); with Staphylococcus aureus [2], over 64 µg/mL; against Enterococcus faecalis [3], over 128 µg/mL; against Staphylococcus aureus [4], over 64 µg/mL; in assay [5], 32 µg/mL (≈ 28.8 µM); against Enterococcus faecium [6] it was 32 µg/mL (≈ 28.8 µM). For the same molecule, the MIC in assay [7] was 16 µg/mL (≈ 14.4 µM); in the assay on Enterococcus faecium [8], over 128 µg/mL.
For the molecule `CN[C@H](CC(C)C)C(=O)N[C@H]1C(=O)N[C@@H](CC(N)=O)C(=O)N[C@H]2C(=O)N[C@H]3C(=O)N[C@H](C(=O)N[C@H](C(=O)O)c4cc(O)cc(O)c4-c4cc3ccc4O)[C@H](O[C@@H]3C[C@@](C)(N)[C@H](O)[C@@H](C)O3)c3ccc(cc3)Oc3cc2cc(c3O[C@H]2O[C@@H](CO)[C@H](O)[C@@H](O)[C@@H]2O[C@H]2C[C@](C)(N)[C@@H](O)[C@H](C)O2)Oc2ccc(cc2Cl)[C@H]1O` [EREMOMYCIN], the MIC against Enterococcus faecalis [1] is 0.25 µg/mL (≈ 0.16 µM); against Staphylococcus aureus [2], 8 µg/mL (≈ 5.13 µM); in the assay with Enterococcus faecalis [3], over 128 µg/mL; with Staphylococcus aureus [4] it was 8 µg/mL (≈ 5.13 µM); in assay [5] it was 0.25 µg/mL (≈ 0.16 µM); with Enterococcus faecium [6] it was 0.25 µg/mL (≈ 0.16 µM). The figures for the MIC (in assay [7]; against Enterococcus faecium [8]) were 0.25 µg/mL (≈ 0.16 µM) and over 128 µg/mL, respectively.
Turning to `N[C@H]1C(=O)N[C@@H]2Cc3ccc(c(Cl)c3)Oc3cc4cc(c3O)Oc3ccc(cc3Cl)[C@@H](O)[C@@H]3NC(=O)[C@H](NC(=O)[C@@H]4NC(=O)[C@@H](NC2=O)c2cc(O)cc(c2)Oc2cc1ccc2O)c1ccc(O)c(c1)-c1c(O)cc(O)cc1[C@@H](C(=O)O)NC3=O` [TEICOPLANIN AGLYCON], the minimum inhibitory concentration (MIC) in the assay with Enterococcus faecalis [1] is 0.13 µg/mL (≈ 0.108 µM); with Staphylococcus aureus [2] it was 1 µg/mL (≈ 0.834 µM); with Enterococcus faecalis [3], over 128 µg/mL; against Staphylococcus aureus [4], 1 µg/mL (≈ 0.834 µM); in assay [5], 0.25 µg/mL (≈ 0.209 µM); against Enterococcus faecium [6], 0.13 µg/mL (≈ 0.108 µM). Further, the MIC in assay [7] is 0.25 µg/mL (≈ 0.209 µM); against Enterococcus faecium [8], over 128 µg/mL.
